Reference: ChEMBL document CHEMBL6092223, “Covalent Inhibitors of KEAP1 with Exquisite Selectivity” (J Med Chem, 2024)
Calls of active or inactive are those of the source. No cut-off for these calls is given here.

Tests used:
Mus musculus [1] = test: Induction of NQO1 mRNA expression in C57BI6 mouse kidney at 100 mg/kg measured after 24 hrs; format: functional, organism-based
[2] = In vivo activation of Nrf2 in male db/db mouse assessed as increase in NQO1 mRNA expression in kidney at 100 mg/kg, po administered via gavage and measured after 6 hrs relative to control; format: functional
In short: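 Fed male db/db mice (8–10 weeks) dosed 100 mg/kg by oral gavage in 1% HEC. Kidney Nqo1 mRNA measured at 6 h or 24 h and expressed as % change versus vehicle-treated mice.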

[3] = target: Kelch-like ECH-associated protein 1 (Homo sapiens) (UniProt Q14145); test: Binding affinity to human Keap1 BTB domain (48 to 213 residues) extracted from Escherichia coli BL21(DE3)-R3-pRARE2 cells assessed as adduct formation by intact mass spectrometry
Chain of Kelch-like ECH-associated protein 1 (Homo sapiens) (Q14145 whole entry, the tested form may be a part): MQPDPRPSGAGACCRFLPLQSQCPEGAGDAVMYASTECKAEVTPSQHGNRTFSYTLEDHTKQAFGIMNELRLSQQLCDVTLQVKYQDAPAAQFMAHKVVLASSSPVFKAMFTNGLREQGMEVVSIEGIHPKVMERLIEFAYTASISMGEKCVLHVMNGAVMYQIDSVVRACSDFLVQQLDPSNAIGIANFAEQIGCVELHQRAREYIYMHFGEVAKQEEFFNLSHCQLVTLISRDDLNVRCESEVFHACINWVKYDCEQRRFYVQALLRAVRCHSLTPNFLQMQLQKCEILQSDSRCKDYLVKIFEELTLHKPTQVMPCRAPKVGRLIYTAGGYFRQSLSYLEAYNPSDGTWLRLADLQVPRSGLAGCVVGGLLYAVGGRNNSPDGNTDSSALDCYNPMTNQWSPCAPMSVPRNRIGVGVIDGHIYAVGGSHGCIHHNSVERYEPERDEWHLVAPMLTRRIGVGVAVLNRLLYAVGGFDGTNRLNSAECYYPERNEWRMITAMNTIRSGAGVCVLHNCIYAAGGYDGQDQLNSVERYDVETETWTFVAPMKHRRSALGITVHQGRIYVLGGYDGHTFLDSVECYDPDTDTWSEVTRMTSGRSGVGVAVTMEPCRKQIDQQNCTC

Fibroblast = test: Effect on ARE signal response in Nrf2 knockout mouse embryonic fibroblast cells; format: functional, cell-based
[4] = In vivo activation of Nrf2 in male db/db mouse assessed as increase in NQO1 mRNA expression in kidney at 100 mg/kg, po administered via gavage and measured after 24 hrs relative to control; format: functional
Homo sapiens = species: Homo sapiens; test: Binding affinity to human Keap1 BTB domain C151A mutant (48 to 213 residues) extracted from Escherichia coli BL21(DE3)-R3-pRARE2 cells assessed as adduct formation by intact mass spectrometry
Mus musculus [5] = test: Induction of NQO1 mRNA expression in Nrf2-/- mouse kidney at 100 mg/kg measured after 24 hrs; format: functional, organism-based
Keap1/Nrf2 [6] = target: T1, Keap1/Nrf2 (Homo sapiens, UniProt Q14145); test: Inhibition of human Keap1/PL-tagged human Nrf2 protein-protein interaction in human PathHunter U2OS Keap1-NRF2 Nuclear Translocation cells assessed as increase in Nrf2 translocation incubated for 3 hrs by luminescence based analysis; format: cell-based
T1 sequence (Q16236 whole entry): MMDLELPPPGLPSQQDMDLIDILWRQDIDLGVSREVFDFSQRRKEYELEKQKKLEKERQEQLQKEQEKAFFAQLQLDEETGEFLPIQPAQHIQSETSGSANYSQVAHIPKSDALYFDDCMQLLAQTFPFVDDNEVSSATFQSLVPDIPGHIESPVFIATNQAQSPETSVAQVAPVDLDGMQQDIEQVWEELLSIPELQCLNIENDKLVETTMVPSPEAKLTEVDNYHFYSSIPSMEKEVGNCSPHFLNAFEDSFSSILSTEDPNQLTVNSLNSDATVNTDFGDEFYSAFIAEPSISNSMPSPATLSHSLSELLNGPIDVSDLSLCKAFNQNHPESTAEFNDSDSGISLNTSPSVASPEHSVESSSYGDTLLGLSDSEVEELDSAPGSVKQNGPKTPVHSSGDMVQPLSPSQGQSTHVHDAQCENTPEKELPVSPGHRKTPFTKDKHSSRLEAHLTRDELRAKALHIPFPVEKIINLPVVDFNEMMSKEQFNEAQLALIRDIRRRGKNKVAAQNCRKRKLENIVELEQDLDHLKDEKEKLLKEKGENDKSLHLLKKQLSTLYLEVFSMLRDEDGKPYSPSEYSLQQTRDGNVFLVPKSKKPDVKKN
T1 sequence (Q14145 whole entry): as the sequence (Q14145 whole entry, the tested form may be a part) above

Keap1/Nrf2 [7] = target: T1, Keap1/Nrf2; test: Inhibition of Keap1/Nrf2 protein-protein interaction in human HepG2 cells transfected with beta-lactamase under the control of ARE incubated for 16 hrs by ARE-reporter based FRET assay; format: cell-based
in vitro [8] = format: ADME, Microsome; conditions: human, pooled liver microsomes, time < 55 min, read-out: CLH
[9] = Apparent permeability across apical to basolateral side in human Caco-2 cells at 10 uM incubated for 120 mins by LC-MS/MS analysis
[10] = Efflux ratio of apparent permeability across basolateral to apical over apical to basolateral side in human Caco-2 cells at 10 uM incubated for 120 mins by LC-MS/MS analysis; conditions: caco-2, 2 h
in vitro [11] = format: ADME, Microsome; conditions: mouse, pooled liver microsomes, time < 55 min, read-out: CLH
[12] = target: T2, RNA-binding protein 12B (Homo sapiens) (UniProt Q8IXT5); test: Binding affinity to RBM12B at C204 residue in human MDA-MB-231 cells at 1 uM incubated for 3 hrs in presence of IAA by proteome-wide scale isoTOP ABPP method; format: cell-based
T2 sequence (whole entry): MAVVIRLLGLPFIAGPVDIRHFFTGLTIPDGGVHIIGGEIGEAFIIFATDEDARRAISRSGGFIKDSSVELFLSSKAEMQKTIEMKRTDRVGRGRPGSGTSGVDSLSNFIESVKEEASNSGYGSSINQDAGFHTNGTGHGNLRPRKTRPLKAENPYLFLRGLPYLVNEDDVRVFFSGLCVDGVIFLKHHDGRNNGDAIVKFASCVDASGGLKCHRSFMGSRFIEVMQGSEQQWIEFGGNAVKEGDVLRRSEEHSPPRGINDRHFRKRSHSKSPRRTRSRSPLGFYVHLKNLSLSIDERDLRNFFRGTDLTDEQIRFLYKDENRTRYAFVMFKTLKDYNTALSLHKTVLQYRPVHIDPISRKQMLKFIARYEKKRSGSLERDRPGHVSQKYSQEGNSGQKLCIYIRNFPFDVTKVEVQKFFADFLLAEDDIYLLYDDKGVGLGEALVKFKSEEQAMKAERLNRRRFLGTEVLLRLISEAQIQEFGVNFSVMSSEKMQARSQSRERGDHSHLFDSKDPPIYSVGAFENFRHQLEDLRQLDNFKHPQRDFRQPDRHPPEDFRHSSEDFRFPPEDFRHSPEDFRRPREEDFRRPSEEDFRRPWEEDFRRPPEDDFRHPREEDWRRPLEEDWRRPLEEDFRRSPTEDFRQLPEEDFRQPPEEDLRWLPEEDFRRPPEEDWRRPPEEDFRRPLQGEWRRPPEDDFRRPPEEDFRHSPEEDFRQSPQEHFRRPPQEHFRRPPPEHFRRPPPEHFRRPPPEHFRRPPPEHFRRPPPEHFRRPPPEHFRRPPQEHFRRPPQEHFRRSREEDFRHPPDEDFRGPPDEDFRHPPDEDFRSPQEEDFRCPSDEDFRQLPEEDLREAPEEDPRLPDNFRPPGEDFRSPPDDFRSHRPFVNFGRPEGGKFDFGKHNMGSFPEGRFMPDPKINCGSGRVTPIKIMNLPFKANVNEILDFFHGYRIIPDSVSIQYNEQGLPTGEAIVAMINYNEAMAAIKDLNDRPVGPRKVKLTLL
In short: (§1)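 Live MDA-MB-231 cells treated 3 h with compound at 1 μM, or with DMSO vehicle. 100 μM iodoacetamide-alkyne then added as a clickable cysteine-reactive probe. Cysteine competition read by isoTOP ABPP; competed peptides called at ratio R > 4.5.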

[13] = target: T3, Kelch-like protein 26 (Homo sapiens) (UniProt Q53HC5); test: Binding affinity to human KLHL26 BTB domain (34 to 161 residues) extracted from Escherichia coli BL21(DE3)-R3-pRARE2 cells assessed as adduct formation at 100 uM by LC-MS analysis
T3 sequence (whole entry): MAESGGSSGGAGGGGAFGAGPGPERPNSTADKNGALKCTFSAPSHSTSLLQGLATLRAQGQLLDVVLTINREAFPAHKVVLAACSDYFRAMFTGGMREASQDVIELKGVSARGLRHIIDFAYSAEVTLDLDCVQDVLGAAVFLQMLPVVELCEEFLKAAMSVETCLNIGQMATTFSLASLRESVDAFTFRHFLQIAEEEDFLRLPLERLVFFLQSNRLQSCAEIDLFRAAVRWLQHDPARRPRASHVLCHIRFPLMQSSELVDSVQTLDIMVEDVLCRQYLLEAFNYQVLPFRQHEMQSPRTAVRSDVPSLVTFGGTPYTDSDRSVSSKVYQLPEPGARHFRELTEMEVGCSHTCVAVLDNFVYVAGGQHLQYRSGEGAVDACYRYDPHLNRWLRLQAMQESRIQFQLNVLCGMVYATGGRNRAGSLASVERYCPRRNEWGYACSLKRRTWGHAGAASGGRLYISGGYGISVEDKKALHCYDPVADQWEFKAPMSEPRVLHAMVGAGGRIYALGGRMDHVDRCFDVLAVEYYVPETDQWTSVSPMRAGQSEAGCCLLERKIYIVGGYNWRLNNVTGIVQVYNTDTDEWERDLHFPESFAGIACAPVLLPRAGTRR

[14] = target: T4, Perilipin-3 (Homo sapiens) (UniProt O60664); test: Binding affinity to PLIN3 at C39 residue in human MDA-MB-231 cells at 1 uM incubated for 3 hrs in presence of IAA by proteome-wide scale isoTOP ABPP method; format: cell-based; in short: as §1
T4 sequence (whole entry): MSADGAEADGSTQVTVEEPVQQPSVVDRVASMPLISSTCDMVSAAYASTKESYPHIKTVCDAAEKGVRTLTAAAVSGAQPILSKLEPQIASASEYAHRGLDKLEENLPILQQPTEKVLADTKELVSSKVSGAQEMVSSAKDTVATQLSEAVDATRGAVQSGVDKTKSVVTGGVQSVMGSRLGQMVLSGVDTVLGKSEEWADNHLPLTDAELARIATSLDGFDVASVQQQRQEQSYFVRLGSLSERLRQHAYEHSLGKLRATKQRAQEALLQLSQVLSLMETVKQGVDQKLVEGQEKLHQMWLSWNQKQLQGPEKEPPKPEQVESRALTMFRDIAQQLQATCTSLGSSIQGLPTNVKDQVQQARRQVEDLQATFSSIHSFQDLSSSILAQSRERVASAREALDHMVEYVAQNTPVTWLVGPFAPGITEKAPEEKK

[15] = target: T4, Perilipin-3 (Homo sapiens); test: Binding affinity to PLIN3 at C60 residue in human MDA-MB-231 cells at 1 uM incubated for 3 hrs in presence of IAA by proteome-wide scale isoTOP ABPP method; format: cell-based; in short: as §1
[16] = target: Kelch-like ECH-associated protein 1 (Homo sapiens) (UniProt Q14145); test: Binding affinity to human Keap1 BTB domain (48 to 213 residues) extracted from Escherichia coli BL21(DE3)-R3-pRARE2 cells assessed as adduct formation at 100 uM by LC-MS analysis
[17] = Genotoxicity in […] assessed as clastogenicity at 10 uM measured after 4 to 24 hrs by DNA damage response assay; format: toxicity, cell-based; conditions: time 4-24 hrs
[18] = Genotoxicity in human TK6 cells assessed as clastogenicity at 10 uM measured after 4 to 24 hrs by DNA damage response assay; format: toxicity, cell-based; conditions: tk6, 10 µM, time 4-24 hrs
[19] = Cmax in male db/db mouse at 100 mg/kg, po administered via gavage and measured after 30 mins; format: ADME, organism-based; conditions: in vivo, 0.5 h
In short: (§2)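 Male db/db mice (8–10 weeks), fed, single oral gavage of 100 mg/kg; vehicle 1% hydroxyethyl cellulose, except one compound given in Phosal 50PG/ethanol/PEG400.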

[20] = AUC in male db/db mouse at 100 mg/kg, po administered via gavage and measured after 24 hrs; format: ADME, organism-based; conditions: in vivo; in short: as §2
in vitro [21] = format: ADME, Microsome; conditions: rat, pooled liver microsomes, time < 55 min, read-out: CLH
Mus musculus [22] = test: Induction of NQO1 mRNA expression in C57BI6 mouse kidney at 10 mg/kg measured after 24 hrs; format: functional, organism-based
Mus musculus [23] = test: Induction of NQO1 mRNA expression in Nrf2-/- mouse kidney at 10 mg/kg measured after 24 hrs; format: functional, organism-based

Structure (SMILES): CCS(=O)(=O)c1nc(S(=O)(=O)c2ccccc2Cl)c(N2CCN(C)C(=O)C2)s1
- Activity (Mus musculus [1]): Active
- Activity [2]: 199%
- Activity [3]: Active
- Activity (Fibroblast): Not active; Compound Selectively Acts Through Keap1-Nrf2 Axis
- Activity [4]: 379%
- Activity (Homo sapiens): inactive
- Activity (Mus musculus [5]): inactive

Structure (SMILES): CCS(=O)(=O)c1nc(S(=O)(=O)c2ccc(-c3cccn(C)c3=O)cc2)c(N2CCN(C)C(=O)C2)s1
- EC50 (Keap1/Nrf2 [6]): 1490 nM
- EC50 (Keap1/Nrf2 [7]): 516 nM
- CLint scaled at 0.75 h, 0.1 µM (in vitro [8]): 8.5 mL/min/kg
- Papp A→B at 2 h, 10 µM [9]: 0.74 ×10⁻⁶ cm/s
- Ratio [10]: 46
- CLint scaled at 0.75 h, 0.1 µM (in vitro [11]): 22 mL/min/kg

Structure (SMILES): CCS(=O)(=O)c1nc(S(=O)(=O)c2ccccc2Cl)c(N2CCN(C)C(=O)[C@H]2C)s1
- Activity [12]: Active
- Activity [13]: inactive
- Activity [14]: Active
- Activity [2]: 344%
- Activity [15]: Active
- Activity [16]: Active

Structure (SMILES): Cc1ccc(S(=O)(=O)c2nc(S(=O)(=O)c3ccccc3)sc2N2CCN(C)CC2)cc1
- EC50 (Keap1/Nrf2 [6]): 338 nM
- EC50 (Keap1/Nrf2 [7]): 115 nM

Structure (SMILES): CCS(=O)(=O)c1nc(S(=O)(=O)c2ccccc2Cl)c(N2CC3(CC3)C2)s1
- EC50 (Keap1/Nrf2 [6]): > 32000 nM
- EC50 (Keap1/Nrf2 [7]): ≥ 13000 nM

Structure (SMILES): CCP1(=O)CCN(c2sc(S(=O)(=O)CC)nc2S(=O)(=O)c2cccc(Cl)c2Cl)CC1
- Activity [17]: Non-toxic
- Activity [18]: Non-toxic
- Cmax [19]: 6.39 µM
- EC50 (Keap1/Nrf2 [6]): 527 nM
- EC50 (Keap1/Nrf2 [7]): 160 nM
- AUC [20]: 8.5 µM·h
- Activity [13]: inactive
- CLint scaled at 0.75 h, 0.1 µM (in vitro [8]): 2.6 mL/min/kg
- Papp A→B at 2 h, 10 µM [9]: 3 ×10⁻⁶ cm/s
- Activity [2]: 125%
- CLint scaled at 0.75 h, 0.1 µM (in vitro [21]): 62 mL/min/kg
- Activity [4]: 116%
- Ratio [10]: 8.7
- Activity [16]: Active
- CLint scaled at 0.75 h, 0.1 µM (in vitro [11]): 52 mL/min/kg

Structure (SMILES): CCS(=O)(=O)c1nc(S(=O)(=O)c2ccccc2C#N)c(N2CCN(C)C(=O)[C@H]2C)s1
- Activity [13]: inactive
- Activity [2]: 88%
- Activity [4]: 214%
- Activity [16]: Active

Structure (SMILES): CN1CCN(c2sc(S(=O)(=O)C3CC3)nc2S(=O)(=O)c2ccccc2Cl)CC1=O
- Activity [2]: 149%
- Activity [4]: 164%

Structure (SMILES): CCS(=O)(=O)c1nc(S(=O)(=O)c2ccccc2C#N)c(N2CCN(C)C(=O)C2)s1
- Activity [2]: 299%
- Activity [4]: 209%

Structure (SMILES): CC1(C)CC[C@]2(C(=O)O)CC[C@]3(C)[C@H](C(=O)C=C4[C@@]5(C)C=C(C#N)C(=O)C(C)(C)[C@@H]5CC[C@]43C)[C@@H]2C1
- Activity (Mus musculus [22]): Active
- Activity (Mus musculus [23]): inactive

Structure (SMILES): CCS(=O)(=O)c1nc(S(=O)(=O)c2ccccc2Cl)c(N2CCP(C)(=O)CC2)s1
- EC50 (Keap1/Nrf2 [6]): 4210 nM
- EC50 (Keap1/Nrf2 [7]): 946 nM
- Papp A→B at 2 h, 10 µM [9]: 1.4 ×10⁻⁶ cm/s
- CLint scaled at 0.75 h, 0.1 µM (in vitro [21]): 5.6 mL/min/kg
- Ratio [10]: 4.5

Structure (SMILES): Cc1ccc(S(=O)(=O)c2nc(S(=O)(=O)c3ccccc3)sc2N2CCOCC2)cc1
- EC50 (Keap1/Nrf2 [6]): 270 nM

Structure (SMILES): C=Cc1nc(S(=O)(=O)c2ccccc2Cl)c(N2CCN(C)C(=O)C2)s1
- Activity [12]: Active
